According to ChEMBL document CHEMBL3414508, “A few atoms make the difference: synthetic, CD, NMR and computational studies on antiviral and antibacterial activities of glycopeptide antibiotic aglycon derivatives” (Eur J Med Chem, 2015):

Tests used:
[1] = Cytotoxicity against MDCK cells after 72 hrs by MTS assay; type: cell-based, Canis lupus familiaris; details: dog
Outline: (§1)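 Uninfected MDCK cultures were run in parallel with serial compound dilutions for 72 h at 35°C. MCC is the concentration producing minimal changes in cell morphology, judged by microscopy. […] Means of 2 to 5 independent tests.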

[2] = Antiviral activity against Influenza A virus (A/Hong Kong/7/1987(H3N2)) infected in MDCK cells assessed as reduction of virus-induced cytopathic effect after 72 hrs by microscopic analysis; type: functional, cell-based
Outline: (§2)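 Subconfluent MDCK cultures given serial compound dilutions together with virus at MOI 0.0004 PFU/cell. Incubation 72 h at 35°C. […] Means of 2 to 5 independent tests.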

Influenza A virus [3] = assay: Antiviral activity against Influenza A virus (A/Puerto Rico/8/34(H1N1)) infected in MDCK cells assessed as reduction of virus-induced cytopathic effect after 72 hrs by microscopic analysis; type: functional, organism-based; details: A/Puerto Rico/8/1934(H1N1)
Outline: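 Subconfluent MDCK cultures given serial compound dilutions together with virus at MOI 0.0004 PFU/cell. Incubation 72 h at 35°C. Means of 2 to 5 independent tests.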

Influenza A virus [4] = assay: Antiviral activity against Influenza A virus (A/Puerto Rico/8/34(H1N1)) infected in MDCK cells assessed as cell viability after 72 hrs by MTS assay; type: functional, organism-based, A/Puerto Rico/8/1934(H1N1); outline: as §2
Influenza B virus [5] = assay: Antiviral activity against Influenza B virus (B/Hong Kong/05/1972) infected in MDCK cells assessed as cell viability after 72 hrs by MTS assay; type: functional, cell-based; details: B/Hong Kong/05/1972, MDCK; outline: as §2
Influenza B virus [6] = assay: Antiviral activity against Influenza B virus (B/Hong Kong/05/1972) infected in MDCK cells assessed as reduction of virus-induced cytopathic effect after 72 hrs by microscopic analysis; type: functional, cell-based; details: B/Hong Kong/05/1972, MDCK; outline: as §2
[7] = Cytotoxicity against MDCK cells after 72 hrs by microscopic analysis; type: cell-based, Canis lupus familiaris; details: dog; outline: as §1
[8] = Antiviral activity against Influenza A virus (A/Hong Kong/7/1987(H3N2)) infected in MDCK cells assessed as cell viability after 72 hrs by MTS assay; type: functional, cell-based; outline: as §2
[9] = Influenza A virus, A/Puerto Rico/8/1934(H1N1), MDCK, 72 h

Structure (SMILES)	CC50 at 72 h [1]	EC50 [2]	EC50 (Influenza A virus [3])	EC50 (Influenza A virus [4]; [9])	EC50 (Influenza B virus [5])	EC50 (Influenza B virus [6])	MCC at 72 h [7]	EC50 [8]	EC50 (Influenza A virus [4]; mdck)
COC(=O)[C@H]1NC(=O)[C@H]2NC(=O)[C@H](NC(=O)[C@@H]3NC(=O)[C@H]4NC(=O)[C@H](NC(=O)[C@H](Nc5c(NCc6ccc(-c7ccccc7)cc6)c(=O)c5=O)c5ccc(O)c(c5)Oc5cc4cc(O)c5C)[C@H](O)c4ccc(cc4)Oc4cc3cc(c4O)Oc3ccc(cc3)[C@H]2O)c2ccc(O)c(c2)-c2c(O)cc(O)cc21	39 µM	0.15 µM	0.15 µM	0.21 µM	1 µM	0.84 µM	20 µM	≤ 0.42 µM	–
NC(=O)c1ncn([C@@H]2O[C@H](CO)[C@@H](O)[C@H]2O)n1 [RIBAVIRIN]	> 100 µM	12 µM	–	–	3.4 µM	7 µM	> 100 µM	12 µM	8.9 µM
COc1c(N[C@H]2C(=O)N[C@@H]3Cc4ccc(c(Cl)c4)Oc4cc5cc(c4O)Oc4ccc(cc4Cl)[C@@H](O)[C@@H]4NC(=O)[C@H](NC(=O)[C@@H]5NC(=O)[C@@H](NC3=O)c3cc(O)cc(c3)Oc3cc2ccc3O)c2ccc(O)c(c2)-c2c(O)cc(O)cc2[C@@H](C(=O)O)NC4=O)c(=O)c1=O	49 µM	> 100 µM	> 100 µM	> 100 µM	> 100 µM	> 100 µM	100 µM	> 100 µM	–
COC(=O)[C@H]1NC(=O)[C@H]2NC(=O)[C@H](NC(=O)[C@@H]3NC(=O)[C@H]4NC(=O)[C@@H](Cc5ccc(c(Cl)c5)Oc5cc3cc(c5O)Oc3ccc(cc3Cl)[C@H]2O[C@@H]2O[C@H](CO)[C@@H](O)[C@H](O)[C@H]2NC(C)=O)NC(=O)[C@H](Nc2c(OC)c(=O)c2=O)c2ccc(O)c(c2)Oc2cc(O)cc4c2)c2ccc(O)c(c2)-c2c(O)cc(O)cc21	> 100 µM	> 100 µM	> 100 µM	> 100 µM	> 100 µM	> 100 µM	100 µM	> 100 µM	–
CC(=O)N[C@H]1[C@H](O[C@@H]2c3ccc(c(Cl)c3)Oc3cc4cc(c3O)Oc3ccc(cc3Cl)C[C@H]3NC(=O)[C@H](Nc5c(NCc6ccc(-c7ccccc7)cc6)c(=O)c5=O)c5ccc(O)c(c5)Oc5cc(O)cc(c5)[C@H](NC3=O)C(=O)N[C@H]4C(=O)N[C@H]3C(=O)N[C@@H]2C(=O)N[C@H](C(=O)O)c2cc(O)cc(O)c2-c2cc3ccc2O)O[C@H](CO)[C@@H](O)[C@@H]1O	6.5 µM	> 100 µM	> 100 µM	> 100 µM	> 100 µM	> 100 µM	0.8 µM	> 100 µM	–
N[C@H]1C(=O)N[C@@H]2Cc3ccc(c(Cl)c3)Oc3cc4cc(c3O)Oc3ccc(cc3Cl)[C@@H](O)[C@@H]3NC(=O)[C@H](NC(=O)[C@@H]4NC(=O)[C@@H](NC2=O)c2cc(O)cc(c2)Oc2cc1ccc2O)c1ccc(O)c(c1)-c1c(O)cc(O)cc1[C@@H](C(=O)O)NC3=O [TEICOPLANIN AGLYCON]	> 100 µM	> 100 µM	> 100 µM	> 100 µM	> 100 µM	> 100 µM	100 µM	> 100 µM	–
COC(=O)[C@H]1NC(=O)[C@H]2NC(=O)[C@H](NC(=O)[C@@H]3NC(=O)[C@H]4NC(=O)[C@@H](Cc5ccc(c(Cl)c5)Oc5cc3cc(c5O)Oc3ccc(cc3Cl)[C@H]2O[C@@H]2O[C@H](CO)[C@@H](O)[C@H](O)[C@H]2NC(C)=O)NC(=O)[C@H](N)c2ccc(O)c(c2)Oc2cc(O)cc4c2)c2ccc(O)c(c2)-c2c(O)cc(O)cc21	> 100 µM	> 100 µM	> 100 µM	> 100 µM	> 100 µM	> 100 µM	100 µM	> 100 µM	–
CC(=O)N[C@H]1[C@H](O[C@@H]2c3ccc(c(Cl)c3)Oc3cc4cc(c3O)Oc3ccc(cc3Cl)C[C@H]3NC(=O)[C@H](N)c5ccc(O)c(c5)Oc5cc(O)cc(c5)[C@H](NC3=O)C(=O)N[C@H]4C(=O)N[C@H]3C(=O)N[C@@H]2C(=O)N[C@H](C(=O)O)c2cc(O)cc(O)c2-c2cc3ccc2O)O[C@H](CO)[C@@H](O)[C@@H]1O	> 100 µM	17 µM	–	43 µM	> 100 µM	> 100 µM	≥ 100 µM	34 µM	–
COC(=O)[C@H]1NC(=O)[C@H]2NC(=O)[C@H](NC(=O)[C@@H]3NC(=O)[C@H]4NC(=O)[C@@H](Cc5ccc(cc5)Oc5cc3cc(c5O)Oc3ccc(cc3)[C@H]2O)NC(=O)[C@H](Nc2c(NCc3ccc(-c5ccccc5)cc3)c(=O)c2=O)c2ccc(O)c(c2)Oc2cc(O)cc4c2)c2ccc(O)c(c2)-c2c(O)cc(O)cc21	20 µM	0.52 µM	0.67 µM	0.58 µM	> 100 µM	> 100 µM	16 µM	0.7 µM	–
NC12CC3CC(CC(C3)C1)C2 [AMANTADINE]	> 500 µM	2 µM	–	453 µM	> 500 µM	> 500 µM	> 500 µM	1.8 µM	–
COC(=O)[C@H]1NC(=O)[C@H]2NC(=O)[C@H](NC(=O)[C@@H]3NC(=O)[C@H]4NC(=O)[C@@H](Cc5ccc(c(Cl)c5)Oc5cc3cc(c5O)Oc3ccc(cc3Cl)[C@H]2O)NC(=O)[C@H](Nc2c(NCc3ccc(-c5ccccc5)cc3)c(=O)c2=O)c2ccc(O)c(c2)Oc2cc(O)cc4c2)c2ccc(O)c(c2)-c2c(O)cc(O)cc21	7.6 µM	> 100 µM	> 100 µM	> 100 µM	> 100 µM	> 100 µM	4 µM	> 100 µM	–
COC(=O)[C@H]1NC(=O)[C@H]2NC(=O)[C@H](NC(=O)[C@@H]3NC(=O)[C@H]4NC(=O)[C@@H](Cc5ccc(c(Cl)c5)Oc5cc3cc(c5O)Oc3ccc(cc3Cl)[C@H]2O[C@@H]2O[C@H](CO)[C@@H](O)[C@H](O)[C@H]2NC(C)=O)NC(=O)[C@H](Nc2c(NCc3ccc(-c5ccccc5)cc3)c(=O)c2=O)c2ccc(O)c(c2)Oc2cc(O)cc4c2)c2ccc(O)c(c2)-c2c(O)cc(O)cc21	58 µM	> 100 µM	> 100 µM	> 100 µM	> 100 µM	> 100 µM	20 µM	> 100 µM	–
CC(N)C12CC3CC(CC(C3)C1)C2 (stereo not given) [RIMANTADINE]	> 500 µM	4 µM	4 µM	15 µM	> 500 µM	> 500 µM	> 500 µM	1.1 µM	–
O=C1N[C@H]2C(=O)N[C@H]3C(=O)N[C@H](C(=O)N[C@H](C(=O)O)c4cc(O)cc(O)c4-c4cc3ccc4O)[C@H](O)c3ccc(c(Cl)c3)Oc3cc2cc(c3O)Oc2ccc(cc2Cl)C[C@H]2NC(=O)[C@H](Nc3c(NCc4ccc(-c5ccccc5)cc4)c(=O)c3=O)c3ccc(O)c(c3)Oc3cc(O)cc(c3)[C@@H]1NC2=O	11 µM	> 100 µM	> 100 µM	> 100 µM	> 100 µM	> 100 µM	20 µM	> 100 µM	–
COC(=O)[C@H]1NC(=O)[C@H]2NC(=O)[C@H](NC(=O)[C@@H]3NC(=O)[C@H]4NC(=O)[C@H](NC(=O)[C@H](N)c5ccc(O)c(c5)Oc5cc4cc(O)c5C)[C@H](O)c4ccc(cc4)Oc4cc3cc(c4O)Oc3ccc(cc3)[C@H]2O)c2ccc(O)c(c2)-c2c(O)cc(O)cc21	44 µM	4.6 µM	–	–	5.4 µM	5.1 µM	81 µM	2.5 µM	–
